Assay results published in ChEMBL document CHEMBL4673386, “The Bicyclic Form of galacto-Noeurostegine Is a Potent Inhibitor of β-Galactocerebrosidase” (ACS Med Chem Lett, 2021).

Key:
Galactocerebrosidase = biological target: T1, Galactocerebrosidase (Mus musculus, UniProt P54818); test: Inhibition of mouse N-terminal His6-tagged GALC expressed in HEK293T cells using p-nitrophenyl-beta-D-galactopyranoside as substrate
T1 sequence (P54818 whole entry): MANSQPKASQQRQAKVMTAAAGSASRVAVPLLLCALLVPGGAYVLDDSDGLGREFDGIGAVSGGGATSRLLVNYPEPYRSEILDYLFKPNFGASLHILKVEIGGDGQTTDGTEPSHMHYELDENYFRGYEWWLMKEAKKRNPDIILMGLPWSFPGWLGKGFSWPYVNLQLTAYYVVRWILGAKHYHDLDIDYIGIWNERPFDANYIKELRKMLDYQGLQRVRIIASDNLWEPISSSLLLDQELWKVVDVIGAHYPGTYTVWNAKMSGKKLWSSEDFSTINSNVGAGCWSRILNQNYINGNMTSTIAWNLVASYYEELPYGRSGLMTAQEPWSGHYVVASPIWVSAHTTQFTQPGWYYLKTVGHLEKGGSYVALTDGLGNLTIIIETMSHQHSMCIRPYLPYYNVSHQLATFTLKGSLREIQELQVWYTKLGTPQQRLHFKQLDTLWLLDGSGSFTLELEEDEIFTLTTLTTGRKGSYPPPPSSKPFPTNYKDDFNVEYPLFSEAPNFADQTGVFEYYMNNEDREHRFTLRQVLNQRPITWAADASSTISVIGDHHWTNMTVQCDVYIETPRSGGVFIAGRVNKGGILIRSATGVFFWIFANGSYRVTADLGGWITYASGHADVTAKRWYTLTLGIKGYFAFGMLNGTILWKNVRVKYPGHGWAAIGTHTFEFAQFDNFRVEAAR

[1] = Inhibition of Escherichia coli beta-galactosidase using […] as substrate preincubated for 30 mins followed by substrate addition by UV-vis spectrophotometry analysis
[2] = Inhibition of Aspergillus oryzae beta-galactosidase using […] as substrate preincubated for 30 mins followed by substrate addition by UV-vis spectrophotometry analysis
[3] = Inhibition of green coffee beans beta-galactosidase using […] as substrate preincubated for 30 mins followed by substrate addition by UV-vis spectrophotometry analysis; set-up: species or system Coffea arabica
[4] = biological target: T2, Galactocerebrosidase (Mus musculus) (UniProt P54818); test: Stabilization of mouse N-terminal His6-tagged GALC expressed in HEK293T cells assessed as change in melting temperature at pH 4.6 by differential scanning fluorimetry; format: cell-based
T2 sequence (whole entry): T1 sequence (P54818 whole entry)
Method in brief: (§1)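 GALC thermal melt curves recorded with and without ligand at 0.5 mM, at pH values from 4.6 to 7.4. Tm is read from each curve, and ΔTm is taken against GALC alone at the same pH. Runs were done in triplicate.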

[5] = biological target: T2, Galactocerebrosidase (Mus musculus); test: Stabilization of mouse N-terminal His6-tagged GALC expressed in HEK293T cells assessed as melting temperature at 0.5 mM at pH 5.6 by differential scanning fluorimetry (reference value: 62.8 degreeC); format: cell-based; method in brief: as §1
[6] = biological target: T2, Galactocerebrosidase (Mus musculus); test: Stabilization of mouse N-terminal His6-tagged GALC expressed in HEK293T cells assessed as melting temperature at 0.5 mM at pH 7.4 by differential scanning fluorimetry (reference value: 53.4 degreeC); format: cell-based; method in brief: as §1
[7] = biological target: T2, Galactocerebrosidase (Mus musculus); test: Stabilization of mouse N-terminal His6-tagged GALC expressed in HEK293T cells assessed as change in melting temperature at pH 7.4 by differential scanning fluorimetry; format: cell-based; method in brief: as §1
[8] = biological target: T2, Galactocerebrosidase (Mus musculus); test: Stabilization of mouse N-terminal His6-tagged GALC expressed in HEK293T cells assessed as melting temperature at 0.5 mM at pH 4.6 by differential scanning fluorimetry (reference value: 62.2 degreeC); format: cell-based; method in brief: as §1
[9] = biological target: T2, Galactocerebrosidase (Mus musculus); test: Stabilization of mouse N-terminal His6-tagged GALC expressed in HEK293T cells assessed as melting temperature at 0.5 mM at pH 6.6 by differential scanning fluorimetry (reference value: 59.6 degreeC); format: cell-based; method in brief: as §1
[10] = biological target: T2, Galactocerebrosidase (Mus musculus); test: Stabilization of mouse N-terminal His6-tagged GALC expressed in HEK293T cells assessed as change in melting temperature at pH 5.6 by differential scanning fluorimetry; format: cell-based; method in brief: as §1
[11] = biological target: T2, Galactocerebrosidase (Mus musculus); test: Stabilization of mouse N-terminal His6-tagged GALC expressed in HEK293T cells assessed as change in melting temperature at pH 6.6 by differential scanning fluorimetry; format: cell-based; method in brief: as §1

Row | SMILES | Ki (Galactocerebrosidase) | Ki [1] | Ki [2] | Ki [3] | ΔTm [4] | Tm [5] | Tm [6] | ΔTm [7] | Tm [8] | Tm [9] | ΔTm [10] | ΔTm [11]
1 | OC[C@@H]1[C@H](O)[C@H](O)[C@@H]2CC[C@H]1N2 | 2300 µM | > 1000 µM | 0.13 µM | > 1000 µM | – | – | – | – | – | – | – | –
2 | OC[C@@H]1[C@H](O)[C@H](O)[C@]2(O)CC[C@H]1N2 | 7 µM | > 1000 µM | 0.031 µM | > 1000 µM | 5.8 °C | 68 °C | 54.8 °C | 1.4 °C | 68 °C | 65 °C | 5.2 °C | 5.4 °C
